According to ChEMBL document CHEMBL1151736, “Design, synthesis, and biological evaluation of a series of 2-hydroxyisoquinoline-1,3(2H,4H)-diones as dual inhibitors of human immunodeficiency virus type 1 integrase and the reverse transcriptase RNase H domain” (J Med Chem, 2008):

Columns and labels:
[1] = Inhibition of HIV1 RNase H; design: species or system Human immunodeficiency virus 1
[2] = tested on: Human immunodeficiency virus 1; assay: Selectivity ratio of IC50 for HIV1 RNase H to IC50 for HIV1 integrase
How it was run: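 Ratio of the RNase H IC50 to the overall-integrase IC50. For RNase H, recombinant HIV-1 RT (4.5 pmol) was preincubated with compound for 10 min at 37 °C. It then ran 10 min at 37 °C on a 3H-RNA/DNA duplex with 6 mM MgCl2 and 80 mM KCl at pH 8.0, read by TCA-precipitated radioactivity. For integrase, ELISA used 1.6 µM integrase and 7 nM biotin/digoxigenin oligos with 10 mM MgCl2, 1 h at 37 °C.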

[3] = target: Human immunodeficiency virus type 1 reverse transcriptase (Human immunodeficiency virus 1) (UniProt Q72547); assay: Inhibition of HIV1 reverse transcriptase at 50 uM
How it was run: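 RNA-dependent DNA polymerase activity: recombinant RT preincubated 10 min at 37 °C with compound (1.0, 10.0, 50.0 µM), then 10 min at 37 °C with poly(A)-oligo(dT) 20 µg/mL, 20 µM dTTP plus [3H]dTTP, 5 mM MgCl2, 100 mM KCl, 10 mM DTT, 50 mM Tris-HCl pH 8.0; TCA-precipitated radioactivity on nitrocellulose; percent inhibition.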

[4] = target: T1, Human immunodeficiency virus type 1 integrase (Human immunodeficiency virus 1, UniProt Q7ZJM1)
T1 sequence (Q7ZJM1 whole entry): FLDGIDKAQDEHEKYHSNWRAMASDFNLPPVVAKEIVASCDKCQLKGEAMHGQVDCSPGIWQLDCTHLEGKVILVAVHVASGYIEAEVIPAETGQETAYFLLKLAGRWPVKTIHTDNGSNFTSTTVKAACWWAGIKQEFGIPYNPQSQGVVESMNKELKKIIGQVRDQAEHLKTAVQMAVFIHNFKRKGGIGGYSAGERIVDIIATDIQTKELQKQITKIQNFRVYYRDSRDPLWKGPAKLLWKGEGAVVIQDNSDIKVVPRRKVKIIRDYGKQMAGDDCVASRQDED

[5] = tested on: Human immunodeficiency virus 1; assay: Antiviral activity against HIV1 3B infected in human MT4 cells assessed as inhibition virus-induced cytopathic effect by MTT assay; assay type: functional, organism-based; conditions: Human immunodeficiency virus 1, 3B
[6] = Cytotoxicity against human MT4 cells by MTT assay; assay type: cell-based
[7] = target: T1, Human immunodeficiency virus type 1 integrase; remark: listed apart in the source
[8] = target: T1, Human immunodeficiency virus type 1 integrase; remark: listed apart in the source

IC50 [1] [µM] | Ratio IC50 [2] | inhibition [3] [%] | IC50 [4] [µM] | IC50 [7] [µM] | IC50 [8] [µM] | Compound | EC50 [5] [µM] | CC50 [6] [µM]
10.8 | 1.2 | 40 | 8.9 |  |  | O=C(Nc1ccc2c(c1)C(=O)N(O)C(=O)C2)c1cccc([N+](=O)[O-])c1 |  | 
7.2 | 1.3 | 50 | 5.42 |  |  | O=C1Cc2ccc(-c3ccc(O)cc3)cc2C(=O)N1O | > 186 | > 186
58 | 48.3 | 40 | 1.22 |  |  | O=C1Cc2ccc(I)cc2C(=O)N1O | > 70 | > 70
6.6 | 11.8 | 70 | 0.56 |  |  | O=C1Cc2ccc(-c3ccc(O)c(O)c3)cc2C(=O)N1O | > 89 | > 89
10.7 | 5.9 | 40 | 1.8 |  |  | O=C1Cc2ccc(-c3ccc(C(F)(F)F)cc3)cc2C(=O)N1O | > 47 | > 47
7.1 | 17.3 | 40 | 0.41 |  |  | O=C(Nc1ccc2c(c1)C(=O)N(O)C(=O)C2)c1ccc(F)cc1 | > 120 | > 120
5.9 |  | 40 | 6.32 |  |  | O=C1Cc2ccccc2C(=O)N1O |  | 
> 80 | > 889 | 40 | 0.09 | 7.79 | 0.1 | O=C(Cc1ccccc1)Nc1ccc2c(c1)C(=O)N(O)C(=O)C2 | > 121 | > 121
37.4 | 17 | 40 | 2.22 |  |  | O=C1Cc2ccc(O)cc2C(=O)N1O | > 48 | > 48
40.7 | 69 | 40 | 0.59 |  |  | CC(=O)Nc1ccc2c(c1)C(=O)N(O)C(=O)C2 | 148 | > 250
> 80 | > 4.2 | 40 | 18.8 |  |  | CCCCC(=O)Nc1ccc2c(c1)C(=O)N(O)C(=O)C2 | > 250 | > 250
35.3 | 272 | 40 | 0.13 | 0.75 | 0.02 | O=C(Cc1ccc(F)cc1)Nc1ccc2c(c1)C(=O)N(O)C(=O)C2 | > 116 | > 116
28.9 | 36.1 | 40 | 0.8 |  |  | O=C1Cc2ccc(Cl)cc2C(=O)N1O | > 48 | > 48
> 96 | > 166 | 40 | 0.58 | 1.4 | 0.9 | O=C1Cc2ccc(Br)cc2C(=O)N1O | > 64 | > 64
48 | 5.6 | 40 | 8.5 |  |  | O=C1Cc2ccc([N+](=O)[O-])cc2C(=O)N1O | > 205 | > 205
> 80 | > 47 | 40 | 1.73 |  |  | O=C1Cc2ccc(-c3ccccc3)cc2C(=O)N1O | > 66 | > 66
22.2 | 15.8 | 60 | 1.47 |  |  | O=C1Cc2ccc(-c3ccc(F)cc3)cc2C(=O)N1O | > 46 | > 46
5.7 | 4.7 | 40 | 1.24 |  |  | O=C(Nc1ccc2c(c1)C(=O)N(O)C(=O)C2)c1ccccc1 | 22 | 84
